# Bioassay records (PubChem BioAssay)
# This excerpt belongs to a sample that is enriched for hits.
# MMP-13 inhibitor – MMP13 (human) collagenase inhibition | P45452 | MMP-13 fTHP FRET cleavage, Mca fluorescence | inhibition, % at 4 µM | actives 0.07% (n = 65,000) | AID 570;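 active means inhibition above the mean of compound-free control plate wells plus 3 SD, cut at about 14% in these data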;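 further: 0% = DMSO wells and 100% = wells with reference MMP-13 inhibitor after basal subtraction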
# D1 allo mod – allosterically modulates the human D1 dopamine receptor | P21728 | HEK293 D1, CRE-luciferase, dopamine EC30 potentiation; actives deviate in either direction | B-score at 10 µM | actives 5.9% (n = 58,000);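 active means luminescence count or its row- and column-corrected plate score outside the 99.7% band of the plate's sample wells, on either side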
# AP ELISA ortho – orthogonal test for alternative complement pathway inhibitors. Human serum alternative complement pathway, LPS-coated ELISA, C3 deposition; tested in compound mixtures. inhibition, % at 5 µM. actives 0.08% (n = 62,000). AID 1235;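 active means inhibition above 30% in each of the two pooled mixtures holding the compound, so the lower value exceeds 30%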;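 further: 0% = serum in Mg-EGTA without compound and 100% = EDTA serum blank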
#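 Test system – human serum alternative complement pathway, C3 deposition on LPS-coated wells · Buffer or medium – diluted human serum in Mg2+-EGTA GVB++ · Compound dosing – 5 µM each compound, pools of ten, 50 µM per pool · Schedule – 1 h serum-compound exposure at 37 °C · Measured by – Anti-C3 ELISA, OD 450 nm · Read-out basis – percent inhibition of C3 deposition onto LPS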
# hDAT+cocaine – modulates human dopamine transporter uptake under cocaine. Q01959. LLC-PK1 hDAT cells, [14C]-dopamine uptake with cocaine IC80; actives deviate in either direction. B-score at 10 µM. AID 449768. actives 1.3% (n = 110,000);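 active means Z score or B-score, a plate-position-corrected score, falls beyond the plate's 99.7% confidence bounds, in either direction; inactive means both scores lie inside the 99.7% bounds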;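 further: scored against the spread of the other compound wells on the same plate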
# Target sequence (Q01959 whole entry, looked up): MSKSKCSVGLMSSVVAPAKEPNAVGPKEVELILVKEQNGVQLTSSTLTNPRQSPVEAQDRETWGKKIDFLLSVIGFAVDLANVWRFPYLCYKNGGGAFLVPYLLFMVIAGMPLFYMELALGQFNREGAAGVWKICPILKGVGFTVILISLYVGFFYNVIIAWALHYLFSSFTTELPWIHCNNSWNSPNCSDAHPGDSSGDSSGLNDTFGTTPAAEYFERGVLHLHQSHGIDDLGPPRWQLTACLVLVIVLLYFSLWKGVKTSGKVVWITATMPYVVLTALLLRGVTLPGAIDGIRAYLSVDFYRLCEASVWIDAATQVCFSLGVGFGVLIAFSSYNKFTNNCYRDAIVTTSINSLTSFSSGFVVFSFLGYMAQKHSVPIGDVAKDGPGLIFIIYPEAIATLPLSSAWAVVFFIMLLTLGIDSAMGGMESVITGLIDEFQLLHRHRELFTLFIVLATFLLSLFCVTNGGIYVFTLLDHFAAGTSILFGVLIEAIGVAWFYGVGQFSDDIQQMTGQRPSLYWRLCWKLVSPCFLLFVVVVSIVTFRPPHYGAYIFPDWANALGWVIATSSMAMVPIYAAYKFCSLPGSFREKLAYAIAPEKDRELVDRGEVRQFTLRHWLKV
# Calb biofilm kill – kills Candida albicans biofilms. C. albicans biofilm + clotrimazole, Alamar Blue. inhibition, % at 6 µM. actives 0.14% (n = 85,000);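 active means inhibition above 20%; inactive means inhibition below 20%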;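 further: preformed 24 hr biofilms exposed to compound for 48 hr; 0% = biofilm without compound and 100% = blank killed by clotrimazole plus chlorhexidine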
# An asterisk follows results filed as active; / = no result shown.
SMILES,MMP-13 inhibitor,D1 allo mod,AP ELISA ortho,hDAT+cocaine,Calb biofilm kill
C=CCc1c(C)c(C#N)c2nc3ccccc3n2c1NCCN(C)C,-4,-0.85,8,2.7*,6
COc1ccc(NC(=S)NC(NC(=O)c2cccc(C)c2)C(Cl)(Cl)Cl)c([N+](=O)[O-])c1 (stereo unspecified),/,/,/,-1.1,7
O=C1CN(C(=O)COC(=O)CCSc2ccccc2Cl)c2ccccc2N1,/,/,/,-0.97,/
O=c1cc(Nc2ccc3c(c2)OCO3)[nH]c(=O)n1-c1ccc(Br)cc1,-6,-7.6*,19,0.053,1
O=C(C1CC1)N1CCN(C(c2ccccc2)c2ccccc2)CC1,/,/,/,0.16,41*
CCOC(=O)c1oc2ccccc2c1NC(=O)Cc1cccs1,0,0.69,6,0.57,4
O=C(O)c1cn(-c2ccccc2)nc1-c1cccnc1,1,0.17,2,0.41,14
CC(=O)N1CCc2cc(S(=O)(=O)NC(CC(C)C)C(=O)N3CCc4ccccc4C3)ccc21 (stereo unspecified),-2,1.2,7,-0.43,6
Cc1cc(C(=O)CSc2nnc(-c3cccc(F)c3)n2N)c(C)n1Cc1ccc2c(c1)OCO2,-2,-7.8*,6,-0.4,/
COC(=O)c1sccc1NC(=O)c1ccc(Cl)s1,-2,1.7,8,0.1,6
O=C1c2ccccc2C(=O)C1c1nccc2ccccc12,2,-6.8*,-7,-1.6,/
CCCCOC(=O)CSc1nc2c(c(=O)[nH]c(=O)n2C)n1C/C=C(\C)Cl,-9,-0.49,10,0.23,7
O=C(Nc1cc(Cl)ccc1Cl)C1CC(=O)N(c2ccc(Br)cc2)C1 (stereo unspecified),/,/,/,-0.52,2
O=C(CC(Nc1ccccc1)C(=O)O)c1ccccc1 (stereo unspecified),6,/,10,2.9*,4
CCOC(=O)C(NC(=O)Nc1ccccc1)(OCC)C(F)(F)F (stereo unspecified),-6,-0.095,3,-0.34,-2
COC(=O)[C@@]1(Cc2ccc(F)cc2)[C@H]2c3cc(C(=O)N4CCCC4)n(CCc4ccccn4)c3C[C@H]2CN1C(=O)c1ccccc1,/,/,/,-0.19,/
Cc1[nH]ccc(=O)c1OC1OC(CO)C(O)C(O)C1O (stereo unspecified),/,/,/,0.98,/
Cc1ccc(C(=O)n2cnnc2N)cc1,/,/,/,1.3,2
Cc1ccc(-c2c3c(=O)n(C)c(=O)n(C)c3c3nnc4ccccc4n23)cc1,2,0.66,5,/,2
CC1=NC(Nc2nc(C)c3ccccc3n2)=NC(C)(C)C1,-3,-4.1*,7,0.29,5
O=c1nccc(NCc2ccco2)[nH]1,3,-3*,0,0.22,3
CN1C(=S)SC(/[N+]([O-])=C\c2ccco2)C1(C)C (stereo unspecified),-1,-5.8*,-8,0.4,4
O=C(NCc1ccccc1)c1ccc(CN(c2ccccn2)S(=O)(=O)c2ccccc2)cc1,/,/,/,1.1,-4
CC(C)(C)OC(=O)NCCCC[C@H](NC(=O)c1nc[nH]c1C(=O)NC(c1ccccc1)c1ccccc1)C(=O)OC(C)(C)C,/,/,/,-0.21,/
Oc1ccc(-c2csc(-c3ccccc3)n2)cc1O,/,/,/,0.075,7
SMILES,MMP-13 inhibitor,D1 allo mod,AP ELISA ortho,hDAT+cocaine,Calb biofilm kill
CCN(CC)S(=O)(=O)c1ccc2c3c(cccc13)C(=O)N2,-19,0.19,5,2.5*,3
COc1ccc(OC)c(-c2csc3nnc(SCC(=O)Nc4ccc(NC(C)=O)cc4)n23)c1,2,-1.1,2,-0.16,8
Cn1c(=O)[nH]c(=O)c2c1nc(N1CCN(c3ccccc3)CC1)n2CCSc1ncccn1,0,-4.2*,15,0.91,/
CS(=O)(=O)N1CCN(C(=O)c2cc(-c3cccs3)nc3ccccc23)CC1,-195,-0.0069,18,-3*,-4
COc1ccccc1N1CCN(C(c2ccc(C)cc2)c2nnnn2C(C)C)CC1 (stereo unspecified),3,-1.4,-6,3.1*,8
CCOC(=O)N1CCN(CC(O)c2ccc3c(c2)CCN3)CC1 (stereo unspecified),-2,-3.9*,13,0.028,0
COc1cccc(NC(=O)C2CCCN(S(=O)(=O)c3ccc(-n4cnnn4)cc3)C2)c1 (stereo unspecified),3,-4.1*,16,0.88,3
CCN(CC)C(=O)CN(C#N)c1nc(NC(C)C)nc(NC(C)C)n1,-1,/,/,0.34,-7
Cc1ccc(-c2cc3c(nn2)-c2ccccc2C3=O)cc1,5,-5.7*,6,/,3
O=c1c2ccccc2c(C=NCCO)c(O)n1-c1ccccc1,15*,-0.98,7,-1.3,8
Cc1cc(C)cc(-c2nc(-c3ccncc3)no2)c1,2,/,11,-0.064,21*
CC(C)C1N=C2c3ccccc3N=C(SCc3cc(=O)n4cc(Cl)ccc4n3)N2C1=O (stereo unspecified),-2,3.2,11,-7.1*,3
